Reference: ChEMBL document CHEMBL1255284, “Aspergillus section Fumigati: antifungal susceptibility patterns and sequence-based identification” (2008)
≈ marks a conversion by molar mass, not a printed value.

Tests used:
Aspergillus lentulus [1] = test: Antimicrobial activity against Aspergillus lentulus isolate CNM-CM-1290 obtained from sputum of patient after 48 hrs by broth microdilution method; format: functional; details: isolate CNM-CM-1290, 48 h
Method in brief: (§1)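 CLSI M38-A broth microdilution with modifications: RPMI 1640 with L-glutamine, 2% glucose, buffered to pH 7 with 0.165 M MOPS. Inoculum of 1 × 10^5 to 5 × 10^5 CFU/ml from 3- to 5-day-old cultures. Incubated 35°C, 48 h, humid. Visual reading with a mirror. MIC is complete growth inhibition; echinocandin MEC is hyphal morphological alteration. Azoles 8 to 0.015 μg/ml; others 16 to 0.03 μg/ml.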

Aspergillus lentulus [2] = test: Antimicrobial activity against Aspergillus lentulus isolate CNM-CM-3134 obtained from sputum of patient after 48 hrs by broth microdilution method; format: functional; details: isolate CNM-CM-3134, 48 h; method in brief: as §1
Aspergillus lentulus [3] = test: Antimicrobial activity against Aspergillus lentulus isolate CNM-CM-3364 obtained from bronchoalveolar lavage fluid of patient after 48 hrs by broth microdilution method; format: functional; details: isolate CNM-CM-3364, Lung; method in brief: as §1
Aspergillus lentulus [4] = test: Antimicrobial activity against Aspergillus lentulus isolate CNM-CM-3537 obtained from sputum of patient after 48 hrs by broth microdilution method; format: functional; details: isolate CNM-CM-3537, 48 h; method in brief: as §1
Aspergillus lentulus [5] = test: Antimicrobial activity against Aspergillus lentulus isolate CNM-CM-3538 obtained from sputum of patient after 48 hrs by broth microdilution method; format: functional; details: isolate CNM-CM-3538, 48 h; method in brief: as §1
Aspergillus lentulus [6] = test: Antimicrobial activity against Aspergillus lentulus isolate CNM-CM-3583 obtained from sputum of patient after 48 hrs by broth microdilution method; format: functional; details: isolate CNM-CM-3583, 48 h; method in brief: as §1
Aspergillus lentulus [7] = test: Antimicrobial activity against Aspergillus lentulus isolate CNM-CM-3599 obtained from sputum of patient after 48 hrs by broth microdilution method; format: functional; details: isolate CNM-CM-3599, 48 h; method in brief: as §1
Aspergillus lentulus [8] = test: Antimicrobial activity against Aspergillus lentulus isolate CNM-CM-4330 obtained from sputum of patient after 48 hrs by broth microdilution method; format: functional; details: isolate CNM-CM-4330, 48 h; method in brief: as §1
Aspergillus lentulus [9] = test: Antimicrobial activity against Aspergillus lentulus isolate CNM-CM-4370 obtained from sputum of patient after 48 hrs by broth microdilution method; format: functional; details: isolate CNM-CM-4370, 48 h; method in brief: as §1
Aspergillus lentulus [10] = test: Antimicrobial activity against Aspergillus lentulus isolate CNM-CM-4387 obtained from sputum of patient after 48 hrs by broth microdilution method; format: functional; details: isolate CNM-CM-4387, 48 h; method in brief: as §1
Aspergillus lentulus [11] = test: Antimicrobial activity against Aspergillus lentulus isolate CNM-CM-4415 obtained from sputum of patient after 48 hrs by broth microdilution method; format: functional; details: isolate CNM-CM-4415, 48 h; method in brief: as §1
Aspergillus lentulus [12] = test: Antimicrobial activity against Aspergillus lentulus isolate CNM-CM-4420 obtained from nail of patient after 48 hrs by broth microdilution method; format: functional; details: isolate CNM-CM-4420, 48 h; method in brief: as §1
Aspergillus lentulus [13] = test: Antimicrobial activity against Aspergillus lentulus isolate CNM-CM-4426 obtained from sputum of patient after 48 hrs by broth microdilution method; format: functional; details: isolate CNM-CM-4426, 48 h; method in brief: as §1
Aspergillus lentulus [14] = test: Antimicrobial activity against Aspergillus lentulus isolate CNM-CM-4428 obtained from skin of patient after 48 hrs by broth microdilution method; format: functional; details: isolate CNM-CM-4428, 48 h; method in brief: as §1
[15] = system: Aspergillus fumisynnematus; test: Antimicrobial activity against Aspergillus fumisynnematus isolate CNM-CM-4063 obtained from bronchoalveolar aspirate of patient after 48 hrs by broth microdilution method; format: functional; details: isolate CNM-CM-4063, Lung; method in brief: as §1
Neosartorya hiratsukae [16] = test: Antimicrobial activity against Neosartorya hiratsukae isolate CNM-CM-3303 obtained from skin of patient after 48 hrs by broth microdilution method; format: functional; details: Aspergillus hiratsukae, isolate CNM-CM-3303, 48 h; method in brief: as §1
Neosartorya hiratsukae [17] = test: Antimicrobial activity against Neosartorya hiratsukae isolate CNM-CM-3305 obtained from skin of patient after 48 hrs by broth microdilution method; format: functional; details: Aspergillus hiratsukae, isolate CNM-CM-3305, 48 h; method in brief: as §1
Neosartorya hiratsukae [18] = test: Antimicrobial activity against Neosartorya hiratsukae isolate CNM-CM-3764 obtained from oropharyngeal exudate of patient after 48 hrs by broth microdilution method; format: functional; details: Aspergillus hiratsukae, isolate CNM-CM-3764, 48 h; method in brief: as §1
Neosartorya hiratsukae [19] = test: Antimicrobial activity against Neosartorya hiratsukae isolate CNM-CM-3740 obtained from oropharyngeal exudate of patient after 48 hrs by broth microdilution method; format: functional; details: Aspergillus hiratsukae, isolate CNM-CM-3740, 48 h; method in brief: as §1
Neosartorya hiratsukae [20] = test: Antimicrobial activity against Neosartorya hiratsukae isolate CNM-CM-4328 obtained from cornea of patient after 48 hrs by broth microdilution method; format: functional; details: Aspergillus hiratsukae, isolate CNM-CM-4328, Cornea; method in brief: as §1
[21] = system: Neosartorya pseudofischeri; test: Antimicrobial activity against Neosartorya pseudofischeri isolate CNM-CM-3769 obtained from sputum of patient after 48 hrs by broth microdilution method; format: functional; details: Aspergillus thermomutatus
Method in brief: (§2)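 CLSI M38-A broth microdilution with modifications: RPMI 1640 with L-glutamine, MOPS-buffered to pH 7, plus 2% glucose. Inoculum 1 × 10^5 to 5 × 10^5 CFU/ml from 3–5-day cultures. Incubated at 35°C for 48 h, humid. Read visually with a mirror. MIC = complete growth inhibition; echinocandin MEC = altered hyphal morphology. QC strain A. fumigatus ATCC 2004305.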

[22] = system: Neosartorya pseudofischeri; test: Antimicrobial activity against Neosartorya pseudofischeri isolate CNM-CM-2270 obtained from sputum of patient after 48 hrs by broth microdilution method; format: functional; details: Aspergillus thermomutatus, isolate CNM-CM-2270, 48 h; method in brief: as §2
[23] = system: Neosartorya pseudofischeri; test: Antimicrobial activity against Neosartorya pseudofischeri isolate CNM-CM-4060 obtained from sputum of patient after 48 hrs by broth microdilution method; format: functional; details: Aspergillus thermomutatus; method in brief: as §2
[24] = system: Neosartorya pseudofischeri; test: Antimicrobial activity against Neosartorya pseudofischeri isolate CNM-CM-3914 obtained from nail of patient after 48 hrs by broth microdilution method; format: functional; details: Aspergillus thermomutatus, isolate CNM-CM-3914, 48 h; method in brief: as §2
Aspergillus viridinutans [25] = test: Antimicrobial activity against Aspergillus viridinutans isolate CNM-CM-3147 obtained from oropharyngeal exudate of patient after 48 hrs by broth microdilution method; format: functional; details: isolate CNM-CM-3147, 48 h; method in brief: as §1
Aspergillus viridinutans [26] = test: Antimicrobial activity against Aspergillus viridinutans isolate CNM-CM-4518 obtained from nail of patient after 48 hrs by broth microdilution method; format: functional; details: isolate CNM-CM-4518, 48 h; method in brief: as §1
Aspergillus fumigatus = test: Antimicrobial activity against Aspergillus fumigatus ATCC 2004305 after 48 hrs by broth microdilution method; format: functional; details: ATCC 2004305, 48 h
[27] = system: Aspergillus fumigatiaffinis; test: Antimicrobial activity against Aspergillus fumigatiaffinis isolate CNM-CM-2280 obtained from sputum of patient after 48 hrs by broth microdilution method; details: isolate CNM-CM-2280, 48 h
[28] = system: Aspergillus fumigatiaffinis; test: Antimicrobial activity against Aspergillus fumigatiaffinis isolate CNM-CM-3227 obtained from bronchoalveolar lavage fluid of patient after 48 hrs by broth microdilution method; details: isolate CNM-CM-3227, Lung

SMILES	MIC (Aspergillus lentulus [1])	MIC (Aspergillus lentulus [2])	MIC (Aspergillus lentulus [3])	MIC (Aspergillus lentulus [4])	MIC (Aspergillus lentulus [5])	MIC (Aspergillus lentulus [6])	MIC (Aspergillus lentulus [7])	MIC (Aspergillus lentulus [8])	MIC (Aspergillus lentulus [9])	MIC (Aspergillus lentulus [10])	MIC (Aspergillus lentulus [11])	MIC (Aspergillus lentulus [12])	MIC (Aspergillus lentulus [13])	MIC (Aspergillus lentulus [14])	MIC [15]	MIC (Neosartorya hiratsukae [16])	MIC (Neosartorya hiratsukae [17])	MIC (Neosartorya hiratsukae [18])	MIC (Neosartorya hiratsukae [19])	MIC (Neosartorya hiratsukae [20])	other results
C[C@@H](c1nc(-c2ccc(C#N)cc2)cs1)[C@](O)(Cn1cncn1)c1ccc(F)cc1F [RAVUCONAZOLE]	3.5 µg/mL (≈ 8 µM)	6 µg/mL (≈ 13.7 µM)	5.6 µg/mL (≈ 12.8 µM)	3 µg/mL (≈ 6.86 µM)	7 µg/mL (≈ 16 µM)	2 µg/mL (≈ 4.57 µM)	2 µg/mL (≈ 4.57 µM)	1.5 µg/mL (≈ 3.43 µM)	5.33 µg/mL (≈ 12.2 µM)	3 µg/mL (≈ 6.86 µM)	4.66 µg/mL (≈ 10.7 µM)	4 µg/mL (≈ 9.14 µM)	5.33 µg/mL (≈ 12.2 µM)	5 µg/mL (≈ 11.4 µM)	0.83 µg/mL (≈ 1.9 µM)	0.375 µg/mL (≈ 0.857 µM)	0.25 µg/mL (≈ 0.571 µM)	1.33 µg/mL (≈ 3.04 µM)	0.66 µg/mL (≈ 1.51 µM)	0.5 µg/mL (≈ 1.14 µM)	MIC [21]: 2 µg/mL (≈ 4.57 µM); MIC [22]: 3.5 µg/mL (≈ 8 µM); MIC [23]: 3.33 µg/mL (≈ 7.61 µM); MIC [24]: 4 µg/mL (≈ 9.14 µM); MIC (Aspergillus viridinutans [25]): 5.66 µg/mL (≈ 12.9 µM); MIC (Aspergillus viridinutans [26]): 4 µg/mL (≈ 9.14 µM); MIC (Aspergillus fumigatus): 0.25 µg/mL (≈ 0.571 µM); MIC [27]: 6 µg/mL (≈ 13.7 µM); MIC [28]: 5 µg/mL (≈ 11.4 µM)
CCC(C)n1ncn(-c2ccc(N3CCN(c4ccc(OCC5COC(Cn6cncn6)(c6ccc(Cl)cc6Cl)O5)cc4)CC3)cc2)c1=O (stereo not drawn) [ITRACONAZOLE]	9.25 µg/mL (≈ 13.1 µM)	10.2 µg/mL (≈ 14.5 µM)	8 µg/mL (≈ 11.3 µM)	8.25 µg/mL (≈ 11.7 µM)	8.25 µg/mL (≈ 11.7 µM)	0.43 µg/mL (≈ 0.609 µM)	0.5 µg/mL (≈ 0.709 µM)	6 µg/mL (≈ 8.5 µM)	8 µg/mL (≈ 11.3 µM)	8 µg/mL (≈ 11.3 µM)	16 µg/mL (≈ 22.7 µM)	8 µg/mL (≈ 11.3 µM)	6.66 µg/mL (≈ 9.44 µM)	7 µg/mL (≈ 9.92 µM)	0.25 µg/mL (≈ 0.354 µM)	0.12 µg/mL (≈ 0.17 µM)	0.185 µg/mL (≈ 0.262 µM)	0.33 µg/mL (≈ 0.468 µM)	0.16 µg/mL (≈ 0.227 µM)	0.25 µg/mL (≈ 0.354 µM)	MIC [21]: 8 µg/mL (≈ 11.3 µM); MIC [22]: 8 µg/mL (≈ 11.3 µM); MIC [23]: 11 µg/mL (≈ 15.6 µM); MIC [24]: 16 µg/mL (≈ 22.7 µM); MIC (Aspergillus viridinutans [25]): 14.4 µg/mL (≈ 20.4 µM); MIC (Aspergillus viridinutans [26]): 16 µg/mL (≈ 22.7 µM); MIC (Aspergillus fumigatus): 0.125 µg/mL (≈ 0.177 µM); MIC [27]: 6.66 µg/mL (≈ 9.44 µM); MIC [28]: 8 µg/mL (≈ 11.3 µM)
